Assay results of several laboratories.
Cell line: MCF7
Read-out: cell growth or viability

SMILES	test	conditions	quantity	result
C=C(C)[C@H](CC=C(C)C)Cc1c(O)cc(O)c2c1O[C@H](c1ccccc1O)CC2=O	MTT	48 h	IC50	21.3 µM
O=c1[nH]cc(F)c(=O)[nH]1	crystal violet	72 h	CC50	641 µM
COc1cc2c(OC)nc3c4cc5c(cc4cc(OC(C)=O)c3c2cc1OC)OCO5	MTT		GI50	4.5 µM
C=C(C)[C@H](CC=C(C)C)Cc1c(O)cc(OC)c(C(=O)/C=C/c2ccc(O)cc2O)c1O	MTT		IC50	23 µM
COC(=O)[C@]1(O)C[C@@H](O)[C@@H](O)[C@H](OC(=O)/C=C/c2ccc(O)c(O)c2)C1	WST-1		IC50	10.2 µM
COc1cccc2c1C(=O)c1c(O)c3c(c(O)c1C2=O)C[C@@](O)(C(=O)CO)C[C@@H]3O[C@H]1C[C@H](N)[C@H](O)[C@H](C)O1	MTT	10 µM, 24 h	viability	11.8%
COc1cccc2c1C(=O)c1c(O)c3c(c(O)c1C2=O)C[C@@](O)(C(=O)CO)C[C@@H]3O[C@H]1C[C@H](N)[C@H](O)[C@H](C)O1	MTT	48 h	IC50	0.8 µM
CC(C)(C)CC(C)(C)Nc1c(-c2cccc(C#N)c2)nc2ncccn12	MTT	25 µM, 48 h	viability	73.6%
COc1cc(O)c(CC=C(C)C)c2c1C(=O)CC(c1ccc(O)cc1)O2 (stereo not drawn)	MTT	48 h	IC50	> 100 µM
O=C(Nc1ccccc1OS(=O)(=O)c1ccc(F)cc1)c1ccc2ncccc2c1	MTT	100 µM, 24 h	viability	85.6%
CC(C)(C)CC(C)(C)Nc1c(-c2cccnc2)nc2ncccn12	MTT	25 µM, 48 h	viability	93.9%
CC1(C)CC[C@]2(C)CC[C@]3(C)[C@H]4CC=C5[C@@H](CC[C@H](O)C5(C)C)[C@]4(C)CC[C@@]3(C)[C@@H]2C1	WST-1		IC50	28.4 µM
COc1ccc(-c2nc3ncccn3c2NC(C)(C)CC(C)(C)C)cc1O	MTT	25 µM, 48 h	viability	65.3%
C/C=C(/C)C(=O)O[C@@H]1[C@H](OC(C)=O)c2c(ccc3ccc(=O)oc23)OC1(C)C	WST-1		IC50	39.1 µM
COc1cc2c(OC)nc3c4cc5c(cc4cc(OCCN4CCC(N6CCCCC6)CC4)c3c2cc1OC)OCO5	MTT		GI50	12 µM
